Results from ChEMBL document CHEMBL1275561, “In vitro activities of doripenem, a new broad-spectrum carbapenem, against recently collected clinical anaerobic isolates, with emphasis on the Bacteroides fragilis group” (2008).

Experiments:
Type in all cases: functional
[1] = tested on: Parabacteroides distasonis; assay: Antimicrobial activity against Bacteroides distasonis by agar dilution method
In short: (§1)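 CLSI agar dilution on enriched brucella agar (5% lysed defibrinated sheep blood, 1 μg/ml vitamin K1), with drug plates made on the test day. Log-phase cells were adjusted to 0.5 McFarland, and about 10^5 CFU/spot was delivered by Steers replicator. Plates were incubated anaerobically at 37°C for 48 h. MIC was the lowest concentration giving a marked growth change versus the control plate. Controls were B. fragilis ATCC 25285 and B. thetaiotaomicron ATCC 29741.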

Bacteroides caccae [2] = assay: Antimicrobial activity against Bacteroides caccae assessed as resistant isolates by agar dilution method
In short: (§2)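 CLSI agar dilution on enriched brucella agar (5% lysed defibrinated sheep blood, 1 μg/ml vitamin K1), plates made on test day. Log-phase inocula adjusted to 0.5 McFarland; about 10^5 CFU/spot by Steers replicator. Incubated anaerobically at 37°C for 48 h. MIC was the lowest concentration giving a marked change in growth versus the drug-free control plate. Resistance rates used CLSI anaerobe breakpoints. Controls were B. fragilis ATCC 25285 and B. thetaiotaomicron ATCC 29741.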

Bacteroides caccae [3] = assay: Antimicrobial activity against Bacteroides caccae by agar dilution method; in short: as §1
[4] = tested on: Parabacteroides distasonis; assay: Antimicrobial activity against Bacteroides distasonis assessed as resistant isolates by agar dilution method; in short: as §2
Bacteroides fragilis [5] = assay: Antimicrobial activity against Bacteroides fragilis by agar dilution method; in short: as §1
Bacteroides fragilis [6] = assay: Antimicrobial activity against Bacteroides fragilis assessed as resistant isolates by agar dilution method; in short: as §2
Bacteroides ovatus [7] = assay: Antimicrobial activity against Bacteroides ovatus by agar dilution method; in short: as §1
Bacteroides ovatus [8] = assay: Antimicrobial activity against Bacteroides ovatus assessed as resistant isolates by agar dilution method; in short: as §2
[9] = tested on: Bacteroides thetaiotaomicron; assay: Antimicrobial activity against Bacteroides thetaiotaomicron by agar dilution method; in short: as §1
[10] = tested on: Bacteroides thetaiotaomicron; assay: Antimicrobial activity against Bacteroides thetaiotaomicron assessed as resistant isolates by agar dilution method; in short: as §2
Bacteroides uniformis [11] = assay: Antimicrobial activity against Bacteroides uniformis by agar dilution method; in short: as §1
Bacteroides uniformis [12] = assay: Antimicrobial activity against Bacteroides uniformis assessed as resistant isolates by agar dilution method; in short: as §2
Phocaeicola vulgatus [13] = assay: Antimicrobial activity against Bacteroides vulgatus by agar dilution method; in short: as §1
Phocaeicola vulgatus [14] = assay: Antimicrobial activity against Bacteroides vulgatus assessed as resistant isolates by agar dilution method; in short: as §2
Bacteroides eggerthii [15] = assay: Antimicrobial activity against Bacteroides eggerthii by agar dilution method; in short: as §1
Bacteroides eggerthii [16] = assay: Antimicrobial activity against Bacteroides eggerthii assessed as resistant isolates by agar dilution method; in short: as §2
Parabacteroides merdae [17] = assay: Antimicrobial activity against Bacteroides merdae by agar dilution method; in short: as §1
Parabacteroides merdae [18] = assay: Antimicrobial activity against Bacteroides merdae assessed as resistant isolates by agar dilution method; in short: as §2
Bacteroides nordii [19] = assay: Antimicrobial activity against Bacteroides nordii by agar dilution method; in short: as §1
Bacteroides nordii [20] = assay: Antimicrobial activity against Bacteroides nordii assessed as resistant isolates by agar dilution method; in short: as §2
Finegoldia magna [21] = assay: Antimicrobial activity against Finegoldia magna assessed as resistant isolates by agar dilution method
In short: (§3)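 Agar dilution following CLSI on brucella agar with 5% lysed defibrinated sheep blood and 1 μg/ml vitamin K1, plates made on test day. Log-phase cells at 0.5 McFarland, about 10^5 CFU/spot by Steers replicator, 48 h anaerobic at 37°C. MIC read as the lowest concentration causing a marked growth change versus control. Resistance counted by CLSI anaerobe breakpoints. Eubacterium lentum ATCC 43055 served as control.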

[22] = tested on: Peptoniphilus asaccharolyticus; assay: Antimicrobial activity against Peptoniphilus asaccharolyticus assessed as resistant isolates by agar dilution method; details: pooled result: one value given for 4 cell lines, strains, targets or settings; in short: as §3
Anaerococcus prevotii = assay: Antimicrobial activity against Anaerococcus prevotii by agar dilution method
In short: (§4)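 Gram-positive anaerobes were tested by CLSI agar dilution on brucella agar enriched with 5% lysed defibrinated sheep blood and 1 μg/ml vitamin K1. Inoculum was log-phase growth at 0.5 McFarland, about 10^5 CFU/spot by replicator. Incubation was anaerobic, 37°C, 48 h. MIC was the lowest concentration with a marked growth change versus the drug-free plate. Eubacterium lentum ATCC 43055 was the control, and tests were repeated if it fell outside the CLSI range.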

Peptostreptococcus sp. = assay: Antimicrobial activity against Peptostreptococcus sp. by agar dilution method
In short: (§5)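 Log-phase isolates were adjusted to 0.5 McFarland, and about 10^5 CFU/spot was delivered by Steers replicator. Plates were incubated anaerobically at 37°C for 48 h. MIC was the lowest concentration giving a marked growth change versus the control plate. Eubacterium lentum ATCC 43055 was the QC strain, with repeats when out of range.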

Cutibacterium acnes [23] = assay: Antimicrobial activity against Propionibacterium acnes by agar dilution method; in short: as §5
Cutibacterium acnes [24] = assay: Antimicrobial activity against Propionibacterium acnes assessed as resistant isolates by agar dilution method; in short: as §3
Propionibacterium [25] = assay: Antimicrobial activity against Propionibacterium sp. by agar dilution method; in short: as §5
Propionibacterium [26] = assay: Antimicrobial activity against Propionibacterium sp. assessed as resistant isolates by agar dilution method; in short: as §3
Clostridioides difficile = assay: Antimicrobial activity against Clostridium difficile by agar dilution method
Clostridium perfringens = assay: Antimicrobial activity against Clostridium perfringens by agar dilution method
[Clostridium] innocuum [27] = Antimicrobial activity against Clostridium innocuum by agar dilution method
[Clostridium] innocuum [28] = Antimicrobial activity against Clostridium innocuum assessed as resistant isolates by agar dilution method; details: pooled result: one value given for 4 cell lines, strains, targets or settings
[29] = tested on: Clostridium paraputrificum; assay: Antimicrobial activity against Clostridium paraputrificum by agar dilution method
Clostridium subterminale = assay: Antimicrobial activity against Clostridium subterminale by agar dilution method
Clostridium tertium = assay: Antimicrobial activity against Clostridium tertium by agar dilution method
Finegoldia magna [30] = assay: Antimicrobial activity against Finegoldia magna by agar dilution method; in short: as §4
[31] = tested on: Peptoniphilus asaccharolyticus; assay: Antimicrobial activity against Peptoniphilus asaccharolyticus by agar dilution method; in short: as §4
Parvimonas micra = assay: Antimicrobial activity against Micromonas micros by agar dilution method; in short: as §4

COc1c(N2C[C@@H]3CCCN[C@@H]3C2)c(F)cc2c(=O)c(C(=O)O)cn(C3CC3)c12 [MOXIFLOXACIN]
53.3%: Activity [4]
0%: Activity (Cutibacterium acnes [24]) | Activity (Propionibacterium [26])
14.8%: Activity [22]
40%: Activity (Bacteroides ovatus [8]) | Activity (Bacteroides eggerthii [16]) | Activity (Parabacteroides merdae [18]) | Activity (Bacteroides nordii [20]) | Activity (Finegoldia magna [21])
14.3%: Activity (Bacteroides uniformis [12])
32 µg/mL: MIC90 (Bacteroides ovatus [7]) | MIC90 [9]
8 µg/mL: MIC50 [1] | MIC90 (Bacteroides fragilis [5]) | MIC50 (Phocaeicola vulgatus [13])
1 µg/mL: MIC50 (Bacteroides fragilis [5])
0.5 µg/mL: MIC50 (Anaerococcus prevotii) | MIC50 (Peptostreptococcus sp.) | MIC90 (Cutibacterium acnes [23]) | MIC90 (Propionibacterium [25])
50%: Activity (Bacteroides caccae [2])
0.25 µg/mL: MIC50 (Cutibacterium acnes [23]) | MIC (Propionibacterium [25]) | MIC50 (Propionibacterium [25])
29.3%: Activity (Bacteroides fragilis [6])
64 µg/mL: MIC90 (Bacteroides uniformis [11]) | MIC90 (Phocaeicola vulgatus [13])
16 µg/mL: MIC90 [1] | MIC90 (Bacteroides caccae [3]) | MIC90 (Bacteroides eggerthii [15]) | MIC90 (Parabacteroides merdae [17]) | MIC90 (Bacteroides nordii [19]) | MIC90 (Anaerococcus prevotii) | MIC90 (Peptostreptococcus sp.)
30.8%: Activity [10]
2 µg/mL: MIC50 (Bacteroides ovatus [7]) | MIC50 (Bacteroides eggerthii [15]) | MIC50 (Parabacteroides merdae [17]) | MIC50 (Bacteroides nordii [19])
48.4%: Activity (Phocaeicola vulgatus [14])
4 µg/mL: MIC50 (Bacteroides caccae [3]) | MIC50 [9] | MIC50 (Bacteroides uniformis [11])

CN[C@H](CC(C)C)C(=O)N[C@H]1C(=O)N[C@@H](CC(N)=O)C(=O)N[C@H]2C(=O)N[C@H]3C(=O)N[C@H](C(=O)N[C@H](C(=O)O)c4cc(O)cc(O)c4-c4cc3ccc4O)[C@H](O)c3ccc(c(Cl)c3)Oc3cc2cc(c3O[C@@H]2O[C@H](CO)[C@@H](O)[C@H](O)[C@H]2O[C@H]2C[C@](C)(N)[C@H](O)[C@H](C)O2)Oc2ccc(cc2Cl)[C@H]1O [VANCOMYCIN]
16 µg/mL: MIC90 ([Clostridium] innocuum [27]) | MIC90 [29] | MIC90 (Clostridium subterminale) | MIC90 (Clostridium tertium)
2 µg/mL: MIC90 (Clostridium perfringens) | MIC90 [31] | MIC90 (Parvimonas micra) | MIC90 (Anaerococcus prevotii) | MIC90 (Peptostreptococcus sp.)
1 µg/mL: MIC (Clostridioides difficile) | MIC (Clostridium perfringens) | MIC50 (Clostridium perfringens) | MIC50 (Finegoldia magna [30]) | MIC90 (Finegoldia magna [30]) | MIC50 [31] | MIC50 (Parvimonas micra) | MIC50 (Anaerococcus prevotii) | MIC50 (Peptostreptococcus sp.) | MIC (Cutibacterium acnes [23]) | MIC50 (Cutibacterium acnes [23]) | MIC90 (Cutibacterium acnes [23]) | MIC (Propionibacterium [25]) | MIC50 (Propionibacterium [25]) | MIC90 (Propionibacterium [25])
0%: Activity ([Clostridium] innocuum [28]) | Activity (Finegoldia magna [21]) | Activity (Cutibacterium acnes [24]) | Activity (Propionibacterium [26])
8 µg/mL: MIC50 ([Clostridium] innocuum [27]) | MIC50 [29] | MIC50 (Clostridium subterminale) | MIC50 (Clostridium tertium)
2.4%: Activity [22]
